Assay results from ChEMBL document CHEMBL3271997, “Reactions of 2-acyloxyisobutyryl halides with nucleosides. 6. Synthesis and biological evaluation of some 3'-acyl derivatives of 2,2'-anhydro-1-(beta-D-arabinofuranosyl)cytosine hydrochloride” (J Med Chem, 1976).
Active and inactive are the calls of the source. The calls are words filed in the database; no cut-off is given here.

Legend:
L1210 [1] = test: Antitumor activity against mouse L1210 cells allografted in BDF1 mouse assessed as survival at 200 mg/kg, ip administered as single dose 24 hrs post-implantation after 30 days; format: functional, organism-based; parameters: dose 200 mg/kg
How it was run: (§1)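 BDF1 mice were inoculated ip with 1-2 × 10⁵ L1210 cells. After 24 h, one ip dose was given as a solution or suspension in aqueous 0.9% NaCl, 0.4% polysorbate 80, 0.5% low-viscosity Na carboxymethylcellulose and 0.9% benzyl alcohol. Mice were followed for 30 days, with 8-10 per group. The read-out is % increase in life span versus infected controls, plus the count of 30-day survivors.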

L1210 [2] = test: Antitumor activity against mouse L1210 cells allografted in BDF1 mouse assessed as increase in life span at 200 mg/kg, ip administered as single dose 24 hrs post-implantation measured up to 30 days relative to control; format: functional; details: route intraperitoneal
How it was run: (§2)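 BDF1 mice inoculated ip with 1-2 × 10⁵ L1210 cells; 24 h later a single ip dose given as solution or suspension in aqueous 0.9% NaCl, 0.4% polysorbate 80, 0.5% low-viscosity sodium carboxymethylcellulose, 0.9% benzyl alcohol. Mice held on normal diet for 30 days. Groups of eight to ten animals; percent increase in life span versus untreated infected controls, with 30-day survivors counted.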

Vaccinia virus = test: Antiviral activity against Vaccinia virus IHD infected in African green monkey BGM cells after 6 days by plaque reduction assay; format: functional; details: Orthopoxvirus vaccinia, 144 h, read-out: ED50 (the source's name)
Herpesviridae sp. = test: Antiviral activity against Herpes simplex virus HF infected in African green monkey BGM cells after 6 days by plaque reduction assay; format: functional; details: 144 h, read-out: ED50 (the source's name)
How it was run: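 Quantitative plaque reduction assay. Confluent BGM monolayers were infected with 100-200 pfu of HSV (HF strain) and overlaid with 1.25% agar in MEM with 2.0% bovine serum containing graded compound concentrations. A second overlay with neutral red (1:20000) was added on day 4, and plaques were counted on day 6. ED50, the μM concentration giving 50% plaque reduction, was taken from a probability plot of % inhibition against concentration.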

HeLa = test: Cytotoxicity against human HeLa cells after 48 hrs by Coulter counting analysis; format: functional; details: read-out: ED50 (the source's name)
How it was run: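 HeLa cells (10⁵) were grown for 2 days at 37° in MEM with 10% bovine serum. The medium was then replaced with fresh medium containing serial compound dilutions. After 48 h, cells were dispersed with 0.02% trypsin and 0.04% versene and counted on a Coulter counter. The result is expressed as ED50 in μg/ml.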

Mus musculus [3] = test: Toxicity in BDF1 mouse allografted with mouse L1210 cells assessed as reduction in survival at 500 mg/kg, ip administered as single dose 24 hrs post-implantation measured up to 30 days relative to control; format: organism-based; parameters: dose 500 mg/kg, route intraperitoneal; details: in vivo; how it was run: as §2
Mus musculus [4] = test: Toxicity in BDF1 mouse allografted with mouse L1210 cells assessed as reduction in average life span at 500 mg/kg, ip administered as single dose 24 hrs post-implantation measured up to 30 days relative to control; format: organism-based; parameters: dose 500 mg/kg, route intraperitoneal; details: in vivo; how it was run: as §1
Mus musculus [5] = test: Toxicity in BDF1 mouse allografted with mouse L1210 cells assessed as reduction in survival at 1000 mg/kg, ip administered as single dose 24 hrs post-implantation measured up to 30 days relative to control; format: organism-based; parameters: dose 1000 mg/kg, route intraperitoneal; details: in vivo; how it was run: as §2
Mus musculus [6] = test: Toxicity in BDF1 mouse allografted with mouse L1210 cells assessed as reduction in average life span at 1000 mg/kg, ip administered as single dose 24 hrs post-implantation measured up to 30 days relative to control; format: organism-based; parameters: dose 1000 mg/kg, route intraperitoneal; details: in vivo; how it was run: as §1
Measles morbillivirus = test: Antiviral activity against Measles virus infected in African green monkey BGM cells after 5 days by pulp disk diffusion assay; format: functional, organism-based
How it was run: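 Preliminary pulp disk diffusion screen. BGM cells were infected with 200 pfu of measles virus. A filter paper disk impregnated with 50 μg of compound was applied. Activity was scored as the diameter of the zone of plaque inhibition on day 5.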

Mus musculus [7] = test: Toxicity in BDF1 mouse allografted with mouse L1210 cells at 3000 mg/kg, ip; format: organism-based; parameters: dose 3000 mg/kg, route intraperitoneal; details: in vivo; how it was run: as §1
BGM = test: Antiviral activity against Poliovirus type 1 Mahoney infected in African green monkey BGM cells after 5 days by pulp disk diffusion assay; format: functional, cell-based; details: Human poliovirus 1 Mahoney
How it was run: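 Pulp disk diffusion screen: BGM African green monkey kidney cells infected with 200 pfu Mahoney type I poliovirus; filter paper disk loaded with 50 μg compound; antiviral activity read as diameter of plaque-inhibition zone on day 5.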

L1210 [8] = test: Antitumor activity against mouse L1210 cells allografted in BDF1 mouse assessed as increase in life span at 2000 mg/kg, ip administered as single dose 24 hrs post-implantation measured up to 30 days relative to control; format: functional; details: route intraperitoneal; how it was run: as §2
L1210 [9] = test: Antitumor activity against mouse L1210 cells allografted in BDF1 mouse assessed as survival at 1000 mg/kg, ip administered as single dose 24 hrs post-implantation after 30 days; format: functional, organism-based; parameters: dose 1000 mg/kg; how it was run: as §1
L1210 [10] = test: Antitumor activity against mouse L1210 cells allografted in BDF1 mouse assessed as survival at 500 mg/kg, ip administered as single dose 24 hrs post-implantation after 30 days; format: functional, organism-based; parameters: dose 500 mg/kg; how it was run: as §1
[11] = tested on: unidentified influenza virus; test: Antiviral activity against Influenza virus […] infected in monkey LLC-MK2 cells after 5 days by pulp disk diffusion assay; format: functional, organism-based
How it was run: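 Pulp disk diffusion screen: LLCMK2 cells infected with 200 pfu influenza Ao/WSN in presence of trypsin; filter paper disk loaded with 50 μg compound; antiviral activity read as diameter of plaque-inhibition zone on day 5.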

L1210 [12] = test: Antitumor activity against mouse L1210 cells allografted in BDF1 mouse assessed as increase in life span at 1000 mg/kg, ip administered as single dose 24 hrs post-implantation measured up to 30 days relative to control; format: functional; details: route intraperitoneal; how it was run: as §2
[13] = Half life in human; format: ADME, organism-based; details: in vivo
L1210 [14] = test: Antitumor activity against mouse L1210 cells allografted in BDF1 mouse assessed as increase in life span at 500 mg/kg, sc administered 10 days prior to infection relative to control; format: functional; details: route subcutaneous
How it was run: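 Single subcutaneous dose given 10 days before infection of mice with L1210 cells; activity expressed as percent increase in life span relative to untreated controls.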

Mus musculus [15] = test: Toxicity in BDF1 mouse allografted with mouse L1210 cells assessed as reduction in average life span at 200 mg/kg, ip administered as single dose 24 hrs post-implantation measured up to 30 days relative to control; format: organism-based; parameters: dose 200 mg/kg, route intraperitoneal; details: in vivo; how it was run: as §1
Mus musculus [16] = test: Toxicity in BDF1 mouse allografted with mouse L1210 cells assessed as reduction in survival at 200 mg/kg, ip administered as single dose 24 hrs post-implantation measured up to 30 days relative to control; format: organism-based; parameters: dose 200 mg/kg, route intraperitoneal; details: in vivo; how it was run: as §2

SMILES	Activity (L1210 [1])	ILS at 200 mg/kg (L1210 [2]) [%]	EC50 (Vaccinia virus) [nM]	EC50 (Herpesviridae sp.) [nM]	EC50 (HeLa) [µg/mL]	also measured
CCCCCC(=O)O[C@H]1[C@@H]2Oc3nc(=N)ccn3[C@@H]2O[C@@H]1CO.Cl	inactive	40	230	1550	0.1	–
CCCCCCCCCCCC(=O)O[C@H]1[C@@H]2Oc3nc(=N)ccn3[C@@H]2O[C@@H]1CO.Cl	inactive	40	640	640	0.1	–
CCC(=O)O[C@H]1[C@@H]2Oc3nc(=N)ccn3[C@@H]2O[C@@H]1CO.Cl	inactive	29	600	2550	0.1	–
CCCCCCCC/C=C/CCCCCCCC(=O)O[C@H]1[C@@H]2Oc3nc(=N)ccn3[C@@H]2O[C@@H]1CO.Cl	–	> 162	900	1900	0.09	–
CCCC(=O)O[C@H]1[C@@H]2Oc3nc(=N)ccn3[C@@H]2O[C@@H]1CO.Cl	inactive	30	590	2050	0.12	–
CCCCCCCCCC(=O)O[C@H]1[C@@H]2Oc3nc(=N)ccn3[C@@H]2O[C@@H]1CO.Cl	inactive	35	150	1050	0.2	–
Cl.N=c1ccn2c(n1)O[C@H]1[C@H](OC(=O)Cc3ccccc3)[C@@H](CO)O[C@H]12	inactive	33	560	560	0.07	–
CCCCCCCC(=O)O[C@H]1[C@@H]2Oc3nc(=N)ccn3[C@@H]2O[C@@H]1CO.Cl	–	34	190	720	0.1	Activity (Mus musculus [3]): Toxic; ILS (Mus musculus [4]): -93%; Activity (Mus musculus [5]): Toxic; ILS (Mus musculus [6]): -100%
Cl.N=c1ccn2c(n1)O[C@H]1[C@H](OC(=O)c3ccccc3)[C@@H](CO)O[C@H]12	inactive	17	5900	8200	0.2	–
CCCCCCCCC(=O)O[C@H]1[C@@H]2Oc3nc(=N)ccn3[C@@H]2O[C@@H]1CO.Cl	inactive	33	290	400	0.05	–
C=CCCCCCCCCC(=O)O[C@H]1[C@@H]2Oc3nc(=N)ccn3[C@@H]2O[C@@H]1CO.Cl	inactive	38	510	1200	0.05	–
CCCCCCCC/C=C\CCCCCCCC(=O)O[C@H]1[C@@H]2Oc3nc(=N)ccn3[C@@H]2O[C@@H]1CO.Cl	inactive	72	670	1200	0.08	–
Cl.N=c1ccn2c(n1)O[C@H]1[C@H](O)[C@@H](CO)O[C@H]12 [ANCITABINE HYDROCHLORIDE]	inactive	25	410	700	0.05	Activity (Measles morbillivirus): inactive; Activity (Mus musculus [7]): Toxic; Activity (BGM): inactive; ILS at 2000 mg/kg (L1210 [8]): > 151%; Activity (L1210 [9]): inactive; Activity (L1210 [10]): inactive; Activity [11]: inactive; ILS at 1000 mg/kg (L1210 [12]): 89%
CC(=O)O[C@H]1[C@@H]2Oc3nc(=N)ccn3[C@@H]2O[C@@H]1CO.Cl	inactive	37	730	2250	0.18	Activity (L1210 [9]): inactive; ILS at 1000 mg/kg (L1210 [12]): 87%
Nc1ccn([C@@H]2O[C@H](CO)[C@@H](O)[C@@H]2O)c(=O)n1 [CYTARABINE]	–	–	–	–	–	half-life [13]: 12 min
CCCCCCCCCCCCCC(=O)O[C@H]1[C@@H]2Oc3nc(=N)ccn3[C@@H]2O[C@@H]1CO.Cl	inactive	100	340	1350	0.2	Activity (L1210 [9]): Active; ILS at 500 mg/kg (L1210 [14]): 64%; ILS at 1000 mg/kg (L1210 [12]): > 280%
CCCCCCCCCCC(=O)O[C@H]1[C@@H]2Oc3nc(=N)ccn3[C@@H]2O[C@@H]1CO.Cl	inactive	87	190	460	0.06	–
CCCCCCCCCCCCCCCCCCCCCC(=O)O[C@H]1[C@@H]2Oc3nc(=N)ccn3[C@@H]2O[C@@H]1CO.Cl	–	> 169	18500	> 30000	0.38	ILS at 1000 mg/kg (L1210 [12]): > 240%
CCCCCCCCCCCCCCCCCC(=O)O[C@H]1[C@@H]2Oc3nc(=N)ccn3[C@@H]2O[C@@H]1CO.Cl	inactive	115	1600	5450	0.22	Activity (L1210 [9]): Active; ILS at 1000 mg/kg (L1210 [12]): > 257%
CCCCCCCCCCCCCCCC(=O)O[C@H]1[C@@H]2Oc3nc(=N)ccn3[C@@H]2O[C@@H]1CO.Cl	–	> 191	1200	5500	0.2	Activity (Mus musculus [5]): Toxic; ILS (Mus musculus [6]): -20%
CCCCCCCC/C=C\CCCCCCCCCCCC(=O)O[C@H]1[C@@H]2Oc3nc(=N)ccn3[C@@H]2O[C@@H]1CO.Cl	–	> 269	30000	> 30000	0.18	–
CCCCCCC/C=C/C(=O)O[C@H]1[C@@H]2Oc3nc(=N)ccn3[C@@H]2O[C@@H]1CO.Cl	–	–	150	210	0.06	ILS (Mus musculus [15]): -83%; Activity (Mus musculus [16]): Toxic
CCCCCCCCCCCCCCCCCCCC(=O)O[C@H]1[C@@H]2Oc3nc(=N)ccn3[C@@H]2O[C@@H]1CO.Cl	–	> 281	> 30000	> 30000	0.22	Activity (L1210 [9]): Active; ILS at 1000 mg/kg (L1210 [12]): > 266%
CC(C)C(=O)O[C@H]1[C@@H]2Oc3nc(=N)ccn3[C@@H]2O[C@@H]1CO.Cl	inactive	22	1550	8800	0.2	–
